Measured values: ChEMBL document CHEMBL4602702, “Red-Emitting Dibenzodiazepinone Derivatives as Fluorescent Dualsteric Probes for the Muscarinic Acetylcholine M2 Receptor” (J Med Chem, 2020)

Columns and labels:
[1] = target: T1, Muscarinic acetylcholine receptor M2 (Homo sapiens) (UniProt P08172); experiment: Binding affinity to human muscarinic M2 receptor expressed in CHO-K9 cells assessed as dissociation rate constant at 22 +/- 1 degree C preincubated for 110 mins followed by atropine addition by flow cytometric saturation binding study; type: cell-based
T1 sequence (whole entry): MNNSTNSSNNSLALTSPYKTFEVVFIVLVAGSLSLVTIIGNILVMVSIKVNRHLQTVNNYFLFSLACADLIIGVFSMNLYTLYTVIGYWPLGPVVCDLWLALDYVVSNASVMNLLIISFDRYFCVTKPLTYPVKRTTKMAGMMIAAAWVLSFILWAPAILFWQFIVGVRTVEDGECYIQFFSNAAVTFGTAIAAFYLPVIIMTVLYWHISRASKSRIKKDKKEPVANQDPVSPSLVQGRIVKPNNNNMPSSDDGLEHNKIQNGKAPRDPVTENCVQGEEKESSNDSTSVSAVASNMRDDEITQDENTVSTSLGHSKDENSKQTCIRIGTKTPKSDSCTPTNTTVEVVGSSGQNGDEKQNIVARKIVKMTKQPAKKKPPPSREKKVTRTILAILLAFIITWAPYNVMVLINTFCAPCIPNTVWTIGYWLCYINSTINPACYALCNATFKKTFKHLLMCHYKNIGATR
Summary of the method: (§1)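 Dissociation followed by flow cytometry at 22 °C over 9 h. koff from three-parameter incomplete monophasic decline fit; three or four experiments in duplicate.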

[2] = target: T2, Muscarinic acetylcholine receptor M2 (Homo sapiens, UniProt P08172); experiment: Binding affinity to human muscarinic M2 receptor expressed in […] cells at 22 +/- 1 degree C preincubated for 110 mins followed by atropine addition by flow cytometric saturation binding study; type: cell-based
T2 sequence (P08172 whole entry): T1 sequence (whole entry)

[3] = target: T1, Muscarinic acetylcholine receptor M2 (Homo sapiens); experiment: Binding affinity to human muscarinic M2 receptor expressed in CHO-K9 cells assessed as dissociation rate constant at 22 +/- 1 degree C preincubated for 180 mins followed by atropine addition by flow cytometric saturation binding study; type: cell-based; summary of the method: as §1
[4] = target: T2, Muscarinic acetylcholine receptor M2; experiment: Binding affinity to human muscarinic M2 receptor expressed in […] cells at 22 +/- 1 degree C preincubated for 180 mins followed by atropine addition by flow cytometric kinetic binding study
[5] = target: T1, Muscarinic acetylcholine receptor M2 (Homo sapiens); experiment: Binding affinity to human muscarinic M2 receptor expressed in CHO-K9 cells assessed as dissociation rate constant at 22 +/- 1 degree C preincubated for 120 mins followed by atropine addition by flow cytometric saturation binding study; type: cell-based; summary of the method: as §1

SMILES: CC1(C)C(/C=C/C=C/C=C2/N(CCCCCC(=O)NCc3cc(C(=O)NCCNC(=O)CCc4cn(CCCCC5CCN(CC(=O)N6c7ccccc7NC(=O)c7ccccc76)CC5)cn4)cc(C(=O)NCCNC(=O)CCc4cn(CCCCC5CCN(CC(=O)N6c7ccccc7NC(=O)c7ccccc76)CC5)cn4)c3)c3ccc(S(=O)(=O)O)cc3C2(C)C)=[N+](CCCCS(=O)(=O)[O-])c2ccccc21.O=C(O)C(F)(F)F.O=C(O)C(F)(F)F.O=C(O)C(F)(F)F
- K [1]: 0.0031 min⁻¹
- Kd [2]: 1.4 nM

SMILES: CC1(C)C(/C=C/C=C/C=C2/N(CCCCCC(=O)NCCN3CCN(CCCCC4CCN(CC(=O)N5c6ccccc6NC(=O)c6ccccc65)CC4)CC3)c3ccc(S(=O)(=O)O)cc3C2(C)C)=[N+](CCCCS(=O)(=O)[O-])c2ccccc21.O=C(O)C(F)(F)F.O=C(O)C(F)(F)F
- K [3]: 0.0045 min⁻¹
- Kd [4]: 0.48 nM

SMILES: CC1(C)C(/C=C/C=C/C=C2/N(CCCCCC(=O)NCCNC(=O)CCc3cn(CCCCC4CCN(CC(=O)N5c6ccccc6NC(=O)c6ccccc65)CC4)cn3)c3ccc(S(=O)(=O)O)cc3C2(C)C)=[N+](CCCCS(=O)(=O)[O-])c2ccccc21.O=C(O)C(F)(F)F
- K [5]: 0.0069 min⁻¹
